# Most compounds without a hit are left out; they make up all but 9.6% or so of the library.
# L major viab – inhibitors of Leishmania major promastigote growth. inhibition, % at 10 µM. AID 1063. Leishmania major promastigotes, resazurin fluorescence viability. 200,000 tested, 9% active; in the data active = inhibition above about 50%;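 also: promastigotes grown with compound for 44 hours at 28 °C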
# b-catenin transl – beta-catenin nuclear translocation modulation. HeLa beta-catenin nuclear translocation, immunofluorescence imaging. AID 1665. nuclear translocation activity, % at 5 µM. 190,000 tested, 0.3% active;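 active = nuclear translocation activity above 50% at 5 µM, with a well cell count of 50 or more; inconclusive = wells under 50 cells across six images, flagged as toxic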;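 also: per-cell ratio of nuclear to cytoplasmic median beta-catenin stain intensity; plate controls were DMSO negative control for no effect and GSK-3 inhibitor IX positive control for full effect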
#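 Read-out: Nuclear/cytoplasmic beta-catenin signal ratio, % activation | Assay system: Human HeLa cell line | Times: 24 h compound exposure at 37°C, 5% CO2 | Signal: Fluorescence imaging of beta-catenin antibody stain plus DAPI | Dosing: 5 µM primary, 0.02–20 µM confirmation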
# MT stabilizer – microtubule stabilizers in HeLa cells; HeLa tubulin immunostaining HCS, 24 h; share of cells brighter than vehicle mean+2SD; % tubulin-high responders, % at 10 µM; 200,000 tested, 0.83% active; AID 2205;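 active = plate Z-score above 3 for both tubulin-high and condensed-nucleus cell shares, with cell loss under 80%, at 10 µM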;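 also: anti alpha tubulin signal scored within the nucleus-defined area of each cell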
# APP 5UTR inh – APP translation inhibition | inhibition, % at 2 µM | SH-SY5Y APP 5'UTR-luciferase reporter, luminescence | 190,000 tested, 0.82% active;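 active = inhibition above a set limit, derived from the sample mean plus 3 SD, cut at about 45% in these data; inconclusive = one replicate passes the limit while the other fails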
# BaF3 parental – counter-screen for JAK2V617F inhibitors: parental Ba/F3 viability inhibitors; CellTiter-Glo ATP luminescence; inhibition, % at 5.6 µM; 220,000 tested, 1.1% active;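 active = inhibition above a per-campaign cutoff, the mean inhibition of all tested compounds plus 3 SD, cut at about 27% in these data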;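 also: 0% = DMSO wells and 100% = JAK Inhibitor I control wells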
# Ba/F3 V617F tox – loss of viability in JAK2V617F-driven Ba/F3 cells. inhibition, % at 5.6 µM. AID 1446. Ba/F3 EpoR-JAK2V617F viability, ATP luminescence. 220,000 tested, 1.1% active;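 active = inhibition above the campaign mean plus 3 SD over all tested compounds, cut at about 24% in these data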;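 also: cytokine-independent growth of Ba/F3 cells driven by EpoR plus mutant JAK2; 0% = DMSO-treated cells and 100% = JAK inhibitor I control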
# L major 1uM – L. major promastigote growth inhibition, 1 uM repeat | 1,100 tested, 13% active | AID 1258 | resazurin fluorescence, 48 h | inhibition, % at 1 µM | shares compounds with L major viab;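 active = inhibition above about 50% in both repeat tests, limit read from the data; inconclusive = one repeat under the set limit, the other over it; inactive = both repeats under the set limit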
# * hit, by the source's call; ? = inconclusive; nt = no result shown.
SMILES,L major viab,b-catenin transl,MT stabilizer,APP 5UTR inh,BaF3 parental,Ba/F3 V617F tox,L major 1uM
CCn1cc(C(=O)OCc2ccc(F)cc2)c(=O)c2ccc(C)nc21,50*,-1,1,-16,1,-3,-2
COc1ccc(C(=O)Nc2ccccc2C(=O)N2CCCCC2C)cc1 (configuration not stated),9,1,4,0,1,-2,nt
Cc1sc(NC(=O)C2CCCC2)c(C#N)c1C,-8,nt,2,-33,0,0,nt
CO/N=C(\Cn1ncc(NC2CCCCC2)c(Br)c1=O)c1ccc(Cl)cc1,6,-2,2,3,6,2,nt
CCNC(=S)N(Cc1c(C)noc1C)c1ccccc1,51*,nt,2,-14,5,-1,-6
ClCc1nnc(-c2ccccc2)o1,101*,nt,2,-1,4,3,5
O=C(COc1ccc(S(=O)(=O)NC2CCCCC2)cc1)N1CCN(c2cccc(Cl)c2)CC1,36,0,1,18,3,-3,nt
CCOC(=O)N1CCN(C(=O)CCl)CC1,10,2,3,19,-1,1,nt
CCOc1cc(C(c2c(C)[nH][nH]c2=O)c2c(C)[nH][nH]c2=O)ccc1OC(=O)c1cccc([N+](=O)[O-])c1,25,-8,3,1,4,0,nt
CC1CC(=O)N(CC(=O)N2CCCC2)c2ccccc2S1 (configuration not stated),-5,0,3,13,5,2,nt
CCOC(=O)/C(=C/c1c(C)n(C)c2ccc([N+](=O)[O-])cc12)C(C)=O,83*,0,3,2,15,-1,22
Cc1ccc(S(=O)(=O)N2CCN(C(=O)CCC(=O)NCc3ccc(F)cc3)CC2)cc1,10,nt,3,-11,4,-2,nt
Cc1ccc2cccc(Oc3ncnc4sc(C)c(C)c34)c2n1,90*,0,3,-9,4,1,-8
O=C1CCCc2c1cc(-c1ccccc1)n2-c1ccc(O)cc1,53*,-3,6,-6,0,-6,-22
COc1ccc(/C=N/NC(=O)c2cc(C34CC5CC(CC(C5)C3)C4)[nH]n2)cc1OC,27,0,2,-7,0,-5,nt
Cc1c(CCOC(=O)CC23CC4CC(CC(C4)C2)C3)sc[n+]1CC(=O)c1ccccc1,91*,1,2,-4,6,0,23
Cc1ccc2nc(Cl)c3nnnn3c2c1,100*,-1,8,26,1,-2,93*
Cc1ccc(/C=C(\NC(=O)c2ccccc2)C(=O)OCc2ccccc2)cc1,63*,-1,2,19,5,1,-2
CCS(=O)(=O)c1ccc(Sc2nncn2C)c([N+](=O)[O-])c1,4,1,3,0,0,-3,nt
COc1ccccc1-n1cnc2c(c1=O)c1nc3ccccc3nc1n2-c1ccc(C)c(C)c1,97*,0,5,-5,7,0,97*
NS(=O)(=O)c1ccc(Nc2nc(-c3ccc(F)cc3)cs2)cc1,23,4,4,3,10,1,nt
O=C(COC(=O)C1CCCCC1)Nc1ccc(S(=O)(=O)N2CCOCC2)cc1,-6,1,2,2,-3,0,nt
COC(=O)CN1C(c2ccc(Cl)cc2)=Nc2ccc(Cl)cc2C1c1ccccc1 (configuration not stated),65*,-1,4,-2,8,3,48
CCCCNC(=S)Nc1cccc2cnccc12,0,0,3,6,5,-1,nt
OCC#Cc1ncc(C(F)(F)F)cc1Cl,-9,-1,5,8,2,-1,nt
SMILES,L major viab,b-catenin transl,MT stabilizer,APP 5UTR inh,BaF3 parental,Ba/F3 V617F tox,L major 1uM
Brc1ccc(CNc2cc3c(cc2Br)OCCO3)cc1,-3,4,0,20,3,-2,nt
Cc1ccc(C(=O)C(C(=O)/C=C/c2ccccc2)=C2SCCCS2)cc1,100*,?,9,38,1,2,20
Cc1ccc(N/N=C(\C#N)C(=N)N2CCCCCC2)cc1,61*,0,6,-168,1,-2,-1
Cc1nc2ccc(Cl)cc2c(-c2ccccc2)c1CC(=O)O,54*,8,2,-6,0,-2,-21
COc1cc(/C=C2\C(=O)ON=C2c2ccccc2)cc(Cl)c1O,50*,-5,2,-11,3,0,17
CCn1c(SCc2nc(-c3ccccc3)no2)nnc1-c1cccs1,28,nt,2,14,0,-5,nt
CC(C)CCNC(=O)CN(C(=O)Cn1nnc(-c2ccccc2F)n1)c1cccc2c1CCCC2,3,nt,1,-1,4,0,nt
Cc1ccc(-c2nnc(N3CCN(c4ccccn4)CC3)c3ccccc23)cc1,91*,0,3,-2,6,1,6
O=C(CN1CCCCC1)Nc1ccc(Br)cc1[N+](=O)[O-],-1,0,4,-4,7,0,nt
O=C(NCc1ccccc1F)Nc1ccc([N+](=O)[O-])cc1,16,-1,2,-20,1,-3,nt
O=C(Nc1nc(-c2ccccc2)cs1)c1ccc(N2CCOCC2)c([N+](=O)[O-])c1,98*,-2,4,8,4,-2,14
Cc1nn(-c2ccccc2)c(N2CCCC2)c1/C=N/NC(=O)c1cc2ccccc2cc1O,-9,2,5,-23,1,-3,nt
CCc1ccnc(NC(=O)NS(=O)(=O)c2ccc(C)cc2)c1,nt,-1,nt,nt,1,0,nt
CN1CCC(OC(c2ccccc2)c2ccccc2)CC1,7,-3,2,-4,6,1,nt
COc1ccc(CN2CCC(CNC(=O)NC3CCCCC3)CC2)cc1,90*,0,6,-11,5,0,7
CSc1ccccc1C(=O)C1CCCN(C(=O)NC(C)C)C1 (configuration not stated),0,1,3,-31,-1,-1,nt
CN(C)NC(=O)c1ccc([N+](=O)[O-])s1,nt,-5,nt,nt,-3,0,nt
COC(C[C@H](O)[C@@H](C)[C@H](O)COCc1ccccc1)OC,nt,0,nt,nt,nt,nt,nt
Cc1ccc(-c2csc3ncnc(Oc4cccc5ccc(C)nc45)c23)cc1,21,-1,6,9,-1,-5,nt
Cc1nnc(SCc2cccc3ccccc23)s1,nt,-2,nt,nt,-1,-1,nt

# Screens: PubChem BioAssay, several laboratories
